Source: ChEMBL document CHEMBL1157578, “Design, synthesis, and biological evaluation of novel water-soluble triptolide derivatives: Antineoplastic activity against imatinib-resistant CML cells bearing T315I mutant Bcr-Abl” (Bioorg Med Chem, 2010)
Activity calls are given as the source filed them.

What was measured:
[1] = Cytotoxicity against human KBM5 cells harboring wild type Bcr-Abl after 72 hrs by MTT assay; conditions: KBM5, 72 h
[2] = Cytotoxicity against human KBM5 cells harboring Bcr-Abl T315I mutant after 72 hrs by MTT assay; format: functional, cell-based; conditions: KBM5, 72 h
HeLa = experiment: Inhibition of RNA polymerase 2 in human HeLa cells assessed as decrease in polymerase 2 phosphorylation at 50 to 100 nM after 18 hrs by Western blot analysis; format: cell-based
KBM5 [3] = experiment: Cytotoxicity against imatinib-resistant human KBM5 cells harboring Bcr-Abl T315I mutant at 0.001 to 17 uM after 72 hrs by MTS assay; format: functional, cell-based
Summary of the method: (§1)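 KBM5 (wild-type p210 Bcr-Abl) or KBM5-T315I cells in IMDM + 10% heat-inactivated FCS. The T315I subline was kept in 1 µM imatinib, removed 2–3 days before assay. Cells incubated 72 h with increasing concentrations. Viability by MTS at 490 nm, as percent of control; IC50 from dose–response curves.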

[4] = Cytotoxicity against imatinib-resistant mouse 32D cells harboring Bcr-Abl T315I mutant after 72 hrs by MTS assay; format: functional, cell-based
Summary of the method: (§2)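 32D myeloid cells stably expressing wild-type or T315I Bcr-Abl, maintained in RPMI 1640 + 10% FBS. Treated with increasing concentrations for 72 h. Viability by MTS, optical density at 490 nm.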

Mus musculus [5] = experiment: Toxicity in BALB/c nu/nu mouse xenografted with human KBM5 cells harboring Bcr-Abl T315I mutant assessed as occurrence of myelosuppression at 0.5 mg/kg/day, ip for 2 weeks administered on day 14 after tumor implantation; format: organism-based; parameters: route intraperitoneal; conditions: in vivo, 336 h
Summary of the method: (§3)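 Male nu/nu BALB/c mice (6–8 weeks) received 3 × 10⁷ KBM5-T315I cells subcutaneously in the flank. At about 50 mm³ (day 14) they were randomized, 4 per group, to daily ip drug in normal saline or the same volume of saline for two weeks. Body weight, feeding and motor activity were monitored, along with morbidity and mortality. At the end, blood was taken for AST, ALT, LDH and complete blood count.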

KBM5 [6] = experiment: Induction of apoptosis in human KBM5 cells harboring Bcr-Abl T315I mutant assessed as PARP cleavage at 50 to 100 uM after 18 hrs by Western blot analysis; format: functional, cell-based
DU-145 = experiment: Inhibition of RNA polymerase 2 in human DU145 cells assessed as decrease in polymerase 2 phosphorylation at 50 to 100 nM after 18 hrs by Western blot analysis; format: cell-based
Mus musculus [7] = experiment: Toxicity in BALB/c nu/nu mouse xenografted with human KBM5 cells harboring Bcr-Abl T315I mutant assessed as morbidity at 0.5 mg/kg/day, ip for 2 weeks administered on day 14 after tumor implantation; format: organism-based; parameters: route intraperitoneal; conditions: in vivo, 336 h; summary of the method: as §3
Mus musculus [8] = experiment: Toxicity in BALB/c nu/nu mouse xenografted with human KBM5 cells harboring Bcr-Abl T315I mutant assessed as effect on feeding behavior at 0.5 mg/kg/day, ip for 2 weeks administered on day 14 after tumor implantation; format: organism-based; parameters: route intraperitoneal; conditions: in vivo, 336 h; summary of the method: as §3
[9] = Downregulation of Bcr-Abl mRNA level in human KBM5 cells harboring wild type Bcr-Abl at 50 to 100 nM after 18 hrs by semi-quantitative RT-PCR analysis; format: functional, cell-based
Summary of the method: (§4)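 KBM5 and KBM5-T315I cells exposed to 50 or 100 nM, or control medium, for 18 h. Bcr-Abl and GAPDH mRNA measured by semi-quantitative RT-PCR; products run on 1% agarose and stained with ethidium bromide.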

Mus musculus [10] = experiment: Toxicity in BALB/c nu/nu mouse xenografted with human KBM5 cells harboring Bcr-Abl T315I mutant assessed as increase in blood alanine aminotransferase level at 0.5 mg/kg/day, ip for 2 weeks administered on day 14 after tumor implantation; format: organism-based; parameters: route intraperitoneal; conditions: in vivo, 336 h; summary of the method: as §3
KBM5 [11] = experiment: Induction of apoptosis in human KBM5 cells harboring wild type Bcr-Abl assessed as PARP cleavage at 50 to 100 uM after 18 hrs by Western blot analysis; format: functional, cell-based
HCT-116 = experiment: Inhibition of RNA polymerase 2 in human HCT116 cells assessed as decrease in polymerase 2 phosphorylation at 50 to 100 nM after 18 hrs by Western blot analysis; format: cell-based
KBM5 [12] = experiment: Inhibition of RNA polymerase 2 in human KBM5 cells harboring Bcr-Abl T315I mutant assessed as decrease in polymerase 2 phosphorylation after 18 hrs by Western blot analysis; format: cell-based
Summary of the method: (§5)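 Cells exposed for 18 h at the indicated concentrations. Whole-cell lysates made in RIPA buffer with phosphatase and protease inhibitors. Western blot for Bcr-Abl (c-Abl C-19), phospho-c-Abl Y245, phospho-RNA polymerase II, PARP, and actin as loading control.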

[13] = Downregulation of Bcr-Abl protein level in mouse 32D cells harboring Bcr-Abl T315I mutant after 18 hrs by Western blot analysis; format: functional, cell-based; summary of the method: as §5
MEF = experiment: Cytotoxicity against MEF after 72 hrs by MTS assay; format: cell-based; conditions: Mus musculus
Summary of the method: (§6)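 MEF and NHFB fibroblasts cultured in DMEM + 10% FCS. Exposed to increasing concentrations for 72 h. Viability by MTS reagent, optical density at 490 nm.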

[14] = Downregulation of Bcr-Abl protein level in human KBM5 cells harboring Bcr-Abl T315I mutant after 18 hrs by Western blot analysis; format: functional, cell-based; summary of the method: as §5
[15] = Downregulation of Bcr-Abl protein level in human KBM5 cells harboring wild type Bcr-Abl after 18 hrs by Western blot analysis; format: functional, cell-based; summary of the method: as §5
KBM5 [16] = experiment: Antitumor activity against Bcr-Abl T315I mutant expressing human KBM5 cells xenografted in BALB/c nu/nu mouse assessed as decrease in tumor volume at 0.5 mg/kg/day, ip for 2 weeks administered on day 14 after tumor implantation; format: functional, organism-based
Summary of the method: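 KBM5-T315I cells, 3 × 10⁷, injected s.c. into the flanks of male nu/nu BALB/c mice aged 6–8 weeks. Dosing began at about 50 mm³ on day 14: 0.5 mg/kg/d i.p. in normal saline for two weeks, with saline controls and four mice per group. Calipers every other day; volume = a² × b × 0.4.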

Mus musculus [17] = experiment: Toxicity in BALB/c nu/nu mouse xenografted with human KBM5 cells harboring Bcr-Abl T315I mutant assessed as increase in blood aspartate aminotransferase level at 0.5 mg/kg/day, ip for 2 weeks administered on day 14 after tumor implantation; format: organism-based; parameters: route intraperitoneal; conditions: in vivo, 336 h; summary of the method: as §3
Mus musculus [18] = experiment: Toxicity in BALB/c nu/nu mouse xenografted with human KBM5 cells harboring Bcr-Abl T315I mutant at 0.5 mg/kg/day, ip for 2 weeks administered on day 14 after tumor implantation by pilot dose-finding test; format: organism-based; parameters: route intraperitoneal; conditions: in vivo, 336 h
Mus musculus [19] = experiment: Toxicity in BALB/c nu/nu mouse xenografted with human KBM5 cells harboring Bcr-Abl T315I mutant assessed as change in body weight at 0.5 mg/kg/day, ip for 2 weeks administered on day 14 after tumor implantation; format: organism-based; parameters: route intraperitoneal; conditions: in vivo, 336 h; summary of the method: as §3
Mus musculus [20] = experiment: Toxicity in BALB/c nu/nu mouse xenografted with human KBM5 cells harboring Bcr-Abl T315I mutant assessed as mortality at 0.5 mg/kg/day, ip for 2 weeks administered on day 14 after tumor implantation; format: organism-based; parameters: route intraperitoneal; conditions: in vivo, 336 h; summary of the method: as §3
[21] = Cytotoxicity against imatinib-resistant human KBM5 cells harboring Bcr-Abl T315I mutant after 72 hrs by MTS assay; format: functional, cell-based; conditions: KBM5, 72 h; summary of the method: as §1
[22] = Cytotoxicity against mouse 32D cells harboring wild type Bcr-Abl after 72 hrs by MTS assay; format: functional, cell-based; summary of the method: as §2
Mus musculus [23] = experiment: Toxicity in BALB/c nu/nu mouse xenografted with human KBM5 cells harboring Bcr-Abl T315I mutant assessed as effect on motor activity at 0.5 mg/kg/day, ip for 2 weeks administered on day 14 after tumor implantation; format: organism-based; parameters: route intraperitoneal; conditions: in vivo, 336 h; summary of the method: as §3
[24] = Cytotoxicity against NHFB after 72 hrs by MTS assay; parameters: species or system Homo sapiens; summary of the method: as §6
KBM5 [25] = experiment: Cytotoxicity against human KBM5 cells harboring wild type Bcr-Abl at 0.001 to 17 uM after 72 hrs by MTS assay; format: functional, cell-based; summary of the method: as §1
[26] = Downregulation of Bcr-Abl protein level in mouse 32D cells harboring wild type Bcr-Abl after 18 hrs by Western blot analysis; format: functional, cell-based; summary of the method: as §5
[27] = Cytotoxicity against human KBM5 cells harboring wild type Bcr-Abl after 72 hrs by MTS assay; format: functional, cell-based; conditions: KBM5, 72 h; summary of the method: as §1
[28] = Downregulation of Bcr-Abl mRNA level in human KBM5 cells harboring Bcr-Abl T315I mutant at 50 to 100 nM after 18 hrs by semi-quantitative RT-PCR analysis; format: functional, cell-based; summary of the method: as §4
KBM5 [29] = experiment: Inhibition of RNA polymerase 2 in human KBM5 cells harboring wild type Bcr-Abl assessed as decrease in polymerase 2 phosphorylation after 18 hrs by Western blot analysis; format: cell-based; summary of the method: as §5

Cc1ccc(NC(=O)c2ccc(CN3CCN(C)CC3)cc2)cc1Nc1nccc(-c2cccnc2)n1 [IMATINIB]
280 nM: IC50 [1]
5400 nM: IC50 [2]

CC(C)[C@]12O[C@H]1[C@@H]1O[C@@]13[C@H]1CCC4=C(COC4=O)[C@@H]1C[C@@H]1O[C@@]13[C@@H]2OC(=O)CN1CCOCC1
Non-toxic: Activity (Mus musculus [5]) | Activity (Mus musculus [7]) | Activity (Mus musculus [8]) | Activity (Mus musculus [10]) | Activity (Mus musculus [17]) | Activity (Mus musculus [18]) | Activity (Mus musculus [19]) | Activity (Mus musculus [20]) | Activity (Mus musculus [23])
70 nM: IC50 [22]
10400 nM: IC50 [24]
active: inhibition (HeLa) | Activity (KBM5 [3]) | Activity (KBM5 [6]) | inhibition (DU-145) | Activity [9] | Activity (KBM5 [11]) | inhibition (HCT-116) | inhibition (KBM5 [12]) Dose-dependent effect | Activity [13] Dose-dependent effect | Activity [14] Dose-dependent effect | Activity [15] Dose-dependent effect | Activity (KBM5 [16]) | Activity (KBM5 [25]) | Activity [26] Dose-dependent effect | Activity [28] | inhibition (KBM5 [29]) Dose-dependent effect
80 nM: IC50 [4]
20.7 nM: IC50 [21]
11500 nM: IC50 (MEF)
52.5 nM: IC50 [27]
